# Results published in ChEMBL document CHEMBL1765030, “Discovery and preclinical evaluation of a novel class of cytotoxic propynoic acid carbamoyl methyl amides (PACMAs)” (J Med Chem, 2011).
# The source made the active and inactive calls. The calls are words filed in the database; no cut-off is given here.
# Experiments:
# UMUC3 = assay: Cytotoxicity against human UM-UC-3 cells after 72 hrs by MTT assay; format: functional, cell-based; conditions: UMUC3, 72 h
# Summary of the method: (§1)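 Cells were attached overnight, then continuously exposed to drug for 72 h. MTT (0.5 mg/mL final) was added for 4 h at 37 °C, formazan dissolved in DMSO, and A570 read; all in triplicate. IC50 came from log(concentration) vs % cells killed. Media: RPMI-1640 for HT29, HCT116 p53+/+ and p53−/−, and HEY; DMEM for MDA-MB-435 and UMUC3; all with 10% FBS, 37 °C, 5% CO₂.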
# HCT-116 [1] = assay: Cytotoxicity against p53 deficient human HCT116 cells […] after 72 hrs by MTT assay; format: functional, cell-based; conditions: HCT-116, 72 h; summary of the method: as §1
# [2] = Octanol-water distribution coefficient, log P of the compound; format: physicochemical
# MDA-MB-435 [3] = assay: Cytotoxicity against human MDA-MB-435 cells at 1 uM after 24 hrs using crystal violet staining by colony formation assay; format: functional, cell-based
# Summary of the method: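 Cells were plated at 1000 per well, attached overnight, and exposed to 1 μM for 24 h. They were then washed and grown in fresh medium for 8–10 days until colonies formed, fixed in 1% glutaraldehyde for 30 min, and stained with 2% crystal violet for 30 min. Vehicle was DMSO.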
# 5637 = assay: Cytotoxicity against human 5637 cells after 72 hrs by MTT assay; format: functional, cell-based; conditions: Homo sapiens, 5637, 72 h
# MDA-MB-435 [4] = assay: Cytotoxicity against human MDA-MB-435 cells after 72 hrs by MTT assay; format: functional, cell-based; conditions: MDA-MB-435, 72 h; summary of the method: as §1
# HCT-116 [5] = assay: Cytotoxicity against human HCT116 cells […] after 72 hrs by MTT assay; format: functional, cell-based; conditions: HCT-116, 72 h; summary of the method: as §1
# HEY = assay: Cytotoxicity against human HEY cells after 72 hrs by MTT assay; format: functional, cell-based; summary of the method: as §1
# HT-29 = assay: Cytotoxicity against human HT-29 cells after 72 hrs by MTT assay; format: functional, cell-based; conditions: HT-29, 72 h; summary of the method: as §1
# NCI/ADR-RES = assay: Cytotoxicity against human NCI/ADR-RES cells after 72 hrs by MTT assay; format: functional, cell-based
# MDA-MB-435 [6] = assay: Increase of mitochondrial superoxide accumulation in human MDA-MB-435 cells at IC50 to 3 times IC50 after 24 hrs by flow cytometry; format: functional, cell-based
# Summary of the method: (§2)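 Cells were drug-treated at two concentrations for 24 h, then loaded with 5 μM MitoSOX Red for 10 min at 37 °C and washed three times in HBSS. Cells were either viewed by fluorescence microscopy or trypsinized, washed twice in HBSS and read by flow cytometry; untreated cells served as control.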
# MDA-MB-435 [7] = assay: Increase of mitochondrial superoxide accumulation in human MDA-MB-435 cells at IC50 to 3 times IC50 after 24 hrs by fluorescence microscopic analysis; format: functional, cell-based; summary of the method: as §2
# MDA-MB-435 [8] = assay: Increase of mitochondrial superoxide accumulation in human MDA-MB-435 cells at 1.5 uM after 24 hrs by fluorescence microscopic analysis; format: functional, cell-based
# Summary of the method: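 MDA-MB-435 cells (DMEM, 10% FBS, 37 °C, 5% CO₂) treated 24 h, then loaded with 5 μM MitoSOX Red mitochondrial superoxide indicator for 10 min at 37 °C; washed three times with HBSS to remove excess dye and viewed under a fluorescence microscope for mitochondrial superoxide staining pattern, compared with untreated cells.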
# MDA-MB-435 [9] = assay: Increase of reactive oxygen species accumulation in human MDA-MB-435 cells at IC50 to 3 times IC50 after 24 hrs by fluorescence microscopic analysis; format: functional, cell-based
Compound,logP [2],IC50 (UMUC3),IC50 (HCT-116 [1]),Activity (MDA-MB-435 [3]),IC50 5637,IC50 (MDA-MB-435 [4]),IC50 (HCT-116 [5]),IC50 (HEY),IC50 (HT-29),IC50 (NCI/ADR-RES),Activity (MDA-MB-435 [6]),Activity (MDA-MB-435 [7]),Activity (MDA-MB-435 [8]),Activity (MDA-MB-435 [9])
C#CC(=O)N(c1ccccc1F)C(C(=O)NC1CCCCC1)c1ccccc1F (centres undefined),4.17,> 20 µM,10.1 µM,Active,2.1 µM,6.5 µM,11.9 µM,5.6 µM,7.7 µM,0.4 µM,–,–,–,–
COc1cccc2c1C(=O)c1c(O)c3c(c(O)c1C2=O)C[C@@](O)(C(=O)CO)C[C@@H]3O[C@H]1C[C@H](N)[C@H](O)[C@H](C)O1 [DOXORUBICIN],-0.82,–,–,Active,–,–,–,–,–,–,–,–,–,–
C#CC(=O)N(Cc1ccco1)C(C(=O)NC1CCCC1)c1ccccc1F (centres undefined),2.39,> 20 µM,13 µM,Active,2.9 µM,1.7 µM,10.5 µM,4.3 µM,> 10 µM,1.2 µM,–,–,–,–
C#CC(=O)N(c1ccc(-n2cnnn2)c(C)c1)C(C(=O)NC1CCCC1)c1ccccc1 (centres undefined),3.54,7.8 µM,5.7 µM,Active,0.4 µM,0.6 µM,7.2 µM,1.9 µM,1.5 µM,1 µM,–,–,–,–
C#CC(=O)N(c1cccc(C(F)(F)F)c1)C(C(=O)NCc1ccccc1)c1cccs1 (centres undefined),3.86,> 20 µM,16.1 µM,Active,1.2 µM,4.2 µM,9 µM,7.1 µM,7.3 µM,0.7 µM,–,–,–,–
C#CC(=O)N(Cc1ccc2c(c1)OCO2)C(C(=O)NCc1ccccc1)c1ccccc1F (centres undefined),3.32,> 20 µM,> 20 µM,Active,2.8 µM,> 10 µM,> 10 µM,> 10 µM,> 10 µM,1.3 µM,–,–,–,–
C#CC(=O)N(c1ccc2c(c1)OCCO2)C(C(=O)NC1CCCC1)c1ccccc1 (centres undefined),2.62,> 20 µM,> 20 µM,Active,1.9 µM,1.8 µM,17.3 µM,4.1 µM,3.2 µM,0.3 µM,–,–,–,–
CC(=O)O[C@H]1C(=O)[C@@]2(C)[C@H]([C@H](OC(=O)c3ccccc3)[C@]3(O)C[C@H](OC(=O)[C@H](O)[C@@H](NC(=O)c4ccccc4)c4ccccc4)C(C)=C1C3(C)C)[C@]1(OC(C)=O)CO[C@@H]1C[C@@H]2O [PACLITAXEL],0.54,–,–,Active,–,–,–,–,–,–,–,–,inactive,–
CC[C@@]1(O)C(=O)OCc2c1cc1n(c2=O)Cc2cc3ccccc3nc2-1 [CAMPTOTHECIN],1.67,–,–,–,–,–,–,–,–,–,–,–,–,–
O=C(O)c1ccccc1C1c2cc(Cl)c(O)cc2Oc2cc(O)c(Cl)cc21,–,–,–,–,–,–,–,–,–,–,–,–,–,inactive

# Further lines, with some results ahead:
logP [2],Compound,IC50 (UMUC3),IC50 (HCT-116 [1]),Activity (MDA-MB-435 [3]),IC50 5637,IC50 (MDA-MB-435 [4]),IC50 (HCT-116 [5]),IC50 (HEY),IC50 (HT-29),IC50 (NCI/ADR-RES),Activity (MDA-MB-435 [6]),Activity (MDA-MB-435 [7]),Activity (MDA-MB-435 [8]),Activity (MDA-MB-435 [9])
4.11,C#CC(=O)N(c1ccc2ccccc2c1)C(C(=O)NC1CCCC1)c1ccccc1 (centres undefined),> 20 µM,7.4 µM,Active,0.5 µM,7.3 µM,6.8 µM,1.7 µM,4.9 µM,0.3 µM,–,–,–,–
2.33,C#CC(=O)N(c1cc(OC)cc(OC)c1)C(C(=O)NC1CCCC1)c1ccc(OC)cc1 (centres undefined),> 20 µM,> 20 µM,Active,1.9 µM,2.4 µM,15 µM,2.3 µM,2.1 µM,0.3 µM,–,–,–,–
2.26,C#CC(=O)N(c1cc(OC)ccc1OC)C(C(=O)NC1CCCC1)c1cccs1 (centres undefined),5.7 µM,4.7 µM,Active,0.3 µM,0.5 µM,5.7 µM,1.5 µM,1.6 µM,0.3 µM,–,–,–,–
3.88,C#CC(=O)N(c1cccc(C(F)(F)F)c1)C(C(=O)NC1CCCCC1)c1cccs1 (centres undefined),> 20 µM,10.4 µM,Active,1.6 µM,6.9 µM,8.3 µM,5.2 µM,6 µM,0.4 µM,–,–,–,–
3.07,C#CC(=O)N(c1ccccc1)C(C(=O)NC1CCCCC1)c1cccs1 (centres undefined),> 20 µM,> 20 µM,Active,3.5 µM,> 10 µM,14 µM,> 10 µM,> 10 µM,1.3 µM,Active,Active,–,–
4.38,C#CC(=O)N(c1cccc(C(F)(F)F)c1)C(C(=O)NC1CCCC1)c1ccc(F)cc1 (centres undefined),8 µM,6.9 µM,Active,0.5 µM,5.2 µM,7.5 µM,2.4 µM,4.8 µM,0.4 µM,–,–,–,–
2.55,C#CC(=O)N(c1cccc(OC)c1)C(C(=O)NC1CCCC1)c1cccs1 (centres undefined),6.9 µM,5.6 µM,Active,0.3 µM,1.7 µM,7.2 µM,1.9 µM,2.3 µM,0.3 µM,–,–,–,–
2.26,C#CC(=O)N(c1ccc(OC)c(OC)c1)C(C(=O)NC1CCCC1)c1cccs1 (centres undefined),> 20 µM,9.6 µM,Active,2 µM,2 µM,7.7 µM,3.4 µM,5.5 µM,0.9 µM,–,–,–,–
2.26,C#CC(=O)N(c1ccc(OC)cc1OC)C(C(=O)NC1CCCC1)c1cccs1 (centres undefined),> 20 µM,7 µM,Active,1.7 µM,1.7 µM,6.9 µM,4.1 µM,2.3 µM,0.4 µM,–,–,–,–
